Reference: ChEMBL document CHEMBL1123938, “Synthesis and biological studies of iodinated (127/125I) derivatives of rhodamine 123” (1987)
Several values for one entry are separate records, joined by “and”; a condition that tells them apart may be missing. Identical values can stand only once.

How the values were obtained:
Cricetulus griseus = species on record: Cricetulus griseus; experiment: Extra cellular concentration of radiolabeled compound was determined in chinese hamster V79 lung fibroblasts; assay type: functional
In short: (§1)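 V79 Chinese hamster lung fibroblasts or human PC3 prostate adenocarcinoma cells, grown at 37 °C in MEM with 15% fetal calf serum. Log-phase cells were trypsinized and suspended at 2 × 10⁵/mL in calcium-free MEM, then preincubated 4 h at 37 °C on a roller. Carrier-free ¹²⁵I-labelled dihydrorhodamine derivative was added and incubated 2 h at 37 °C. Cell radioactivity was measured by microfuge; intracellular concentration was derived from Coulter-measured cell volumes.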

[1] = Ratio of pCi/cell cellular uptake to uCi/mL cellular uptake; assay type: functional
PC-3 = experiment: Extra cellular concentration of radiolabeled compound was determined in human prostate PC3 adenocarcinoma cells; assay type: functional, cell-based; in short: as §1

| Structure (SMILES) | Concentration (Cricetulus griseus) | Ratio [1] | Concentration (PC-3) |
| --- | --- | --- | --- |
| COC(=O)c1ccccc1C1c2cc(I)c(N)cc2Oc2c1cc(I)c(N)c2I (stereo unspecified) | 1.3 uCi ml-1 | 0.152 and 0.348 | 1.15 uCi ml-1 |
| COC(=O)c1ccccc1C1c2cc(I)c(N)cc2Oc2cc(N)c(I)cc21 | 0.97 uCi ml-1 |  | 0.883 uCi ml-1 |
| COC(=O)c1ccccc1C1c2cc(I)c(N)cc2Oc2c1ccc(N)c2I (stereo unspecified) | 1.64 uCi ml-1 |  | 1.35 uCi ml-1 |
| COC(=O)c1ccccc1C1c2ccc(N)cc2Oc2cc(N)c(I)cc21 (stereo unspecified) | 0.956 uCi ml-1 |  | 0.937 uCi ml-1 |
| COC(=O)c1ccccc1C1c2ccc(N)cc2Oc2c1ccc(N)c2I (stereo unspecified) | 1.27 uCi ml-1 |  | 1.2 uCi ml-1 |
